Screening data from PubChem BioAssay.
UHRF1 binding = UHRF1 methylated DNA binding inhibitors, primary screen, counter-screen for MBD2 inhibitor project, biochemical, TR-FRET, human UHRF1, single concentration. E3 ubiquitin-protein ligase UHRF1 (Homo sapiens), Q96T88. UHRF1 binding to methylated oligo. inhibition, % at 4.4 µM. actives 0.75% (n = 370,000). AID 687016, 2013; in the data active = inhibition above about 21%;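 also: UHRF1 SRA domain binding a hemimethylated CpG hairpin DNA probe; 0% = median of test compound wells and 100% = reference inhibitor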
LEDGF integ inh = blockers of LEDGF/p75-dependent integrase strand transfer – biochemical, TR-FRET, high throughput, primary screen | HIV-1 integrase (with human LEDGF/p75) | TR-FRET IN-LEDGF/p75 DNA integration, Eu/Cy5 | inhibition, % at 3.7 µM | actives 0.64% (n = 370,000) | AID 743269, 2014;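 active = inhibition above the screen-wide mean plus 3 SD, cut at about 13% in these data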;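 also: signal is the Cy5 over europium emission ratio at 671 and 618 nm; 0% = plate median of compound wells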
ABHD5 PLIN5 PPI = ABHD5-PLIN5 interaction inhibitors, primary screen, cell lysate, split luciferase complementation, luminescence; Perilipin-5 (Homo sapiens) + 1-acylglycerol-3-phosphate O-acyltransferase ABHD5 (Homo …; Split G. princeps luciferase complementation, 4 h; inhibition, % at 4 µM; actives 0.78% (n = 360,000); AID 602281, 2012;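 active = inhibition above the mean inhibition across every tested compound plus 3 SD, cut at about 22% in these data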;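 also: 0% = DMSO only wells and the 100% control is not disclosed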
PRMT1 FP inh = PRMT1 methyltransferase inhibitors, primary screen, biochemical, fluorescence polarization | Protein arginine N-methyltransferase 1 (Homo sapiens), Q99873 | recombinant PRMT1, activity-based probe fluorescence polarization | inhibition, % at 2.79 µM | actives 1.3% (n = 370,000);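 active = inhibition above about 21% made by adding two undisclosed values, limit read from the data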
Target sequence (Q99873 whole entry, looked up): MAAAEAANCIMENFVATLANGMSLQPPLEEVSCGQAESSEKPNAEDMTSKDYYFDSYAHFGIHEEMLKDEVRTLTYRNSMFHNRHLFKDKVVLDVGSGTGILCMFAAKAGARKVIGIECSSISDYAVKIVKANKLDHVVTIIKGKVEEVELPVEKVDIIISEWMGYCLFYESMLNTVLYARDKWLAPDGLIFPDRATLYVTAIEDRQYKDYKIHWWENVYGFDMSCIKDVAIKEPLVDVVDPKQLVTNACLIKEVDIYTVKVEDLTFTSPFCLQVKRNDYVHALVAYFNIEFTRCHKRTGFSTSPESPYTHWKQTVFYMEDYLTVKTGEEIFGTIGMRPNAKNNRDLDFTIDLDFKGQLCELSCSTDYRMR
RBBP9 inh = human RBBP9 inhibitors, primary screen, biochemical, fluorescence polarization, FP-Rh probe, HTS. actives 0.2% (n = 220,000). inhibition, % at 7.94 µM. recombinant RBBP9. AID 1515, 2009;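 active = inhibition above the campaign mean of all tested compounds plus 3 SD, cut at about 14% in these data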;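 also: plate controls were DMSO wells with RBBP9 for no effect and wells lacking RBBP9 protein for full effect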
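system = RBBP9 protein | input = RBBP9 at 2.5 µM in dispensed solution, before mixing | measured by = fluorescence polarization (mP), excitation 525 nm, emission 598 nm | incubation = enzyme-compound preincubation 30 min, then probe labeling 45 min, 25 °C | buffer or medium = Tris-NaCl-Pluronic buffer, pH 8.0 | compound = single dose 7.94 µM | also added = FP-Rh probe, 375 nM dispensing solution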
MBD2 DNA inh = inhibitors of MBD2 binding to methylated DNA, primary screen, biochemical, TR-FRET, DNA-binding domain, human; inhibition, % at 4.4 µM; MBD2 binding to methylated oligonucleotide; actives 0.31% (n = 370,000); AID 686964, 2013; in the data active = inhibition above about 13%
IN multimer act = HIV-1 IN multimer formation enhancers, counter-screen for LEDGF/p75 integration inhibitor project, biochemical, TR-FRET | shares compounds with LEDGF integ inh | TR-FRET HIV-1 integrase multimerization | activation, % at 7.7 µM | actives 17% (n = 2,000) | AID 1053131, 2014; in the data active = activation above about 8.9%
TR-FRET interf = TR-FRET optical interference artefacts, confirmation, artefact control for LEDGF/p75-dependent integration inhibitor project, biochemical, HIV-1 IN multimerization; shares compounds with LEDGF integ inh; TR-FRET optical interference counterscreen; inhibition, % at 7.7 µM; 2,000 tested, under 10 active; AID 1053135, 2014;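 active = inhibition above the mean over all tested compounds plus 3 SD, which no compound reached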;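 also: 0% = integrase with antibodies and DMSO and 100% = antibodies without integrase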
IN-LEDGF confirm = inhibitors of HIV-1 IN-LEDGF/p75 DNA integration, confirmation, biochemical, TR-FRET. shares compounds with LEDGF integ inh. inhibition, % at 3.7 µM. TR-FRET LEDGF/p75-dependent HIV-1 integration. AID 1053136, 2014. actives 36% (n = 2,000); in the data active = inhibition above about 14%
Numbers without * were called inactive; . = no result shown. An excerpt weighted towards active compounds, which were near 3.1% of everything screened.

SMILES | UHRF1 binding | LEDGF integ inh | ABHD5 PLIN5 PPI | PRMT1 FP inh | RBBP9 inh | MBD2 DNA inh | IN multimer act | TR-FRET interf | IN-LEDGF confirm
CCCCCC[C@H](CC)CN(C(=O)Oc1ccccc1)c1ccccc1 | 2 | 1 | . | 3 | . | 2 | . | . | .
O=C(NN=C(c1ccccc1)c1ccccn1)c1ccccc1 | 8 | 21* | 4 | -7 | . | -3 | -1 | 2 | -1
COc1ccccc1Nc1nnc(SCc2cc(=O)n3cc(C)ccc3n2)s1 | -1 | 36* | 2 | -2 | -7 | -3 | 2 | -8 | -3
CN(C)c1ccc(C(=O)NC2CCCCN(Cc3cccc(Cl)c3)C2=O)cc1 (stereo not drawn) | 0 | -6 | . | 3 | . | -1 | . | . | .
O=C(O)COc1cccc(/C=C2/SC(=S)N(Cc3ccccc3)C2=O)c1 | 8 | 7 | -7 | 6 | . | 5 | . | . | .
COc1cc(NC(C)CCCN)c2ncccc2c1 (stereo not drawn) | 3 | 35* | -3 | 5 | . | -12 | 2 | -8 | 31*
Cc1c(C(=O)NCCC#N)sc(=O)n1Cc1ccc(C(=O)N(C)C)cc1 | -1 | 32* | -3 | 3 | . | 3 | -1 | 5 | -5
COC(=O)[C@]12C[C@H](CC(=O)NCC34CC5CC(CC(C5)C3)C4)C(=O)N(Cc3ccc4c(c3)OCO4)C1=C[C@H](C(C)(C)C)O[C@@H]2C | -1 | 0 | . | 2 | . | -5 | . | . | .
CCOC(=O)[C@]12CCCCC/C=C\1N(Cc1ccc(OC)cc1)C(=O)[C@H]2CC(=O)N1CCCC1 | 1 | -3 | . | 1 | . | -2 | . | . | .
Cc1nn(CCCC(=O)Nc2sc3c(c2C#N)CCC3)c(C)c1[N+](=O)[O-] | 1 | 18* | -2 | 3 | -6 | -1 | -1 | 5 | -1
CCOC(=O)[C@]12CCCC=C1N(Cc1ccccc1)C(=O)[C@H](CC(=O)N1CCCCCC1)C2 | 2 | 23* | 2 | 2 | . | 0 | 2 | -12 | -10
CCCN(CCC)C(=S)NC(=O)c1ccc(Cl)cc1Cl | -2 | 16* | 0 | 3 | -8 | 5 | 0 | 0 | 10
CCOC(=O)c1cnc2ccc(C)cc2c1NCCN1CCOCC1 | 3 | 44* | 4 | -1 | . | -4 | 1 | -4 | 1
